From ChEMBL document CHEMBL1143670, “An adamantyl-substituted retinoid-derived molecule that inhibits cancer cell growth and angiogenesis by inducing apoptosis and binds to small heterodimer partner nuclear receptor: effects of modifying its carboxylate group on apoptosis, proliferation, and protein-tyrosine phosphatase activity” (J Med Chem, 2007)
Active and inactive are the calls of the source. The calls are words filed in the database; no cut-off is given here.

Key:
KG-1 [1] = assay: Inhibition of cell proliferation in retinoid-resistant KG1 cells at 1 uM after 48 hrs relative to control; type: functional; settings: Homo sapiens, KG-1, 48 h
Outline: (§1)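 KG-1 cells grown in RPMI-1640 with 5% heat-inactivated FBS and gentamycin, seeded in 3 mL medium plus 5% FBS, incubated overnight. Compound then added in Me2SO (0.1% final), cells incubated for the stated time, harvested and counted by hemocytometer.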

[2] = Growth inhibition of retinoid-resistant H292 cells after 72 hrs; type: functional, cell-based; settings: Homo sapiens, NCI-H292, 72 h
Outline: (§2)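 Cells seeded at 2 × 10^3 per well for H292 and DU-145 (RPMI-1640, 10% FBS) or 4 × 10^3 for MDA-MB-231 (DMEM, 10% FBS), 37 °C, 6% CO2. After 24 h attachment, treated 72 h with compound in Me2SO (0.1% final); media and compound renewed at 48 h. Viable cells by MTS reduction; triplicates per concentration.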

MDA-MB-231 [3] = assay: Growth inhibition of retinoid-resistant MDA-MB-231 cells after 72 hrs; type: functional, cell-based; settings: Homo sapiens, MDA-MB-231, 72 h; outline: as §2
[4] = Growth inhibition of retinoid-resistant H292 cells at 1 uM relative to control; type: functional; settings: Homo sapiens, NCI-H292; outline: as §2
KG-1 [5] = assay: Growth inhibition of retinoid-resistant KG1 cells at 5 uM after 48 hrs; type: functional; settings: Homo sapiens, KG-1, 48 h; outline: as §1
[6] = biological target: T1, Nuclear receptor subfamily 0 group B member 2 (Homo sapiens) (UniProt Q15466); assay: Displacement of [5,5'-3H2]AHPN from recombinant human GST-SHP partner nuclear orphan receptor at 50 uM
T1 sequence (whole entry): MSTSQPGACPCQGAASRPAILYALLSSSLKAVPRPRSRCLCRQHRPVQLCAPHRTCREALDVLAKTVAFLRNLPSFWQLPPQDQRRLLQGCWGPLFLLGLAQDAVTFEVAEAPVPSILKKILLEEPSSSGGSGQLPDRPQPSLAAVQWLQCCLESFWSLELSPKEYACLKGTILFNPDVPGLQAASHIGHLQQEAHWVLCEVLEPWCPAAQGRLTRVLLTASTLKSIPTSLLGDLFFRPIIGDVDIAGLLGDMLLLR
Outline: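 GST–human SHP fusion (150–500 ng) on glutathione-Sepharose beads preincubated on ice 45 min with unlabeled compound (50 µM final) in 0.4 mL binding buffer. [5,5′-3H2]AHPN (5 nM final) then added for 2 h at 4 °C. Beads washed, counted by scintillation directly or after elution with 50 mM NaHCO3/1% SDS.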

DU-145 [7] = assay: Growth inhibition of retinoid-resistant DU145 cells after 72 hrs; type: functional, cell-based; settings: Homo sapiens, DU-145, 72 h; outline: as §2
KG-1 [8] = assay: Induction of apoptosis in retinoid-resistant KG1 cells at 1 uM after 48 hrs; type: functional, Homo sapiens
Outline: (§3)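 Apoptotic cells scored by acridine orange staining. KG-1, HL-60R or MDA-MB-231 cells seeded in medium with 5% FBS, incubated overnight, then exposed to compound in Me2SO (0.1% final) for the stated time.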

KG-1 [9] = assay: Induction of apoptosis in retinoid-resistant KG1 cells at 5 uM after 48 hrs; type: functional, Homo sapiens; outline: as §3
DU-145 [10] = assay: Growth inhibition of retinoid-resistant DU145 cells at 1 uM relative to control; type: functional; settings: Homo sapiens; outline: as §2
MDA-MB-231 [11] = assay: Growth inhibition of retinoid-resistant MDA-MB-231 cells at 1 uM relative to control; type: functional; settings: Homo sapiens; outline: as §2
[12] = Inhibition of HMVE cell proliferation at 0.5 uM relative to control; type: functional; settings: Homo sapiens
Mus musculus = assay: Inhibition of TPA-induced ornithine decarboxylase in mouse dorsal epidermis applied topically after 1 hr; type: functional
F9 = assay: Induction of terminal differentiation in mouse F9 cells assessed by measuring secreted plasminogen activator activity after 3 days; type: functional, cell-based; settings: F9, 72 h, read-out: IC50 (the source's name)
Trachea = assay: Reversal of keratinization in vitamin A-deficient hamster trachea after 10 days by TOC assay; type: functional, tissue-based; settings: Cricetinae, 240 h
[13] = biological target: T2, Tyrosine-protein phosphatase non-receptor type 11 (Homo sapiens, UniProt Q06124); assay: Inhibition of SHP2 PTP by fluorescence spectroscopy
T2 sequence (Q06124 whole entry): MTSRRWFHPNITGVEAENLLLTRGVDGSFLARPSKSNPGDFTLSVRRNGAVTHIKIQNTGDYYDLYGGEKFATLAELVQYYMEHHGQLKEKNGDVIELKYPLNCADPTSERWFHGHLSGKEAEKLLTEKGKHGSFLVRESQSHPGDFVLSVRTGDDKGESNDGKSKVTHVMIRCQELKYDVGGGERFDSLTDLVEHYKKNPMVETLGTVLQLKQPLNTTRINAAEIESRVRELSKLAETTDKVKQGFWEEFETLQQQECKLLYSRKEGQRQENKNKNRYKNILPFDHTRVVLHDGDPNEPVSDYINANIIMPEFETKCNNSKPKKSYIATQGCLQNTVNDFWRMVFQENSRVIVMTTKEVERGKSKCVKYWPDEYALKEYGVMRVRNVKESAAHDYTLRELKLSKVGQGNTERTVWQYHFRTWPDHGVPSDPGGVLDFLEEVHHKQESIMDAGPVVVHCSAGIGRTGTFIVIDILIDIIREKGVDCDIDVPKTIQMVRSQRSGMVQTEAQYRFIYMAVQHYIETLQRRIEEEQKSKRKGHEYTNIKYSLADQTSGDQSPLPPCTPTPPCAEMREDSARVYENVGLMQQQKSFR

KG-1 [14] = assay: Inhibition of cell proliferation in retinoid-resistant KG1 cells after 48 hrs; type: functional, cell-based; settings: Homo sapiens, KG-1, 48 h; outline: as §1
[15] = biological target: Receptor-type tyrosine-protein phosphatase C, CD45 (Homo sapiens) (UniProt P08575); assay: Inhibition of CD45 PTP at 10 uM relative to control by fluorescence spectrometry
KG-1 [16] = assay: Inhibition of cell proliferation of KG1 cells; type: functional, cell-based; settings: Homo sapiens; outline: as §1
[17] = Antiproliferative activity against HMVE cells; type: functional, cell-based; settings: Homo sapiens
[18] = (§4) Induction of apoptosis in tran-RA-resistant HL60R cells at 1 uM after 24 hrs; type: functional, Homo sapiens
MDA-MB-231 [19] = assay: Induction of apoptosis in retinoid-resistant MDA-MB-231 cells at 1 uM after 96 hrs; type: functional, Homo sapiens; outline: as §3
HL60R = assay: as §4; type: functional; settings: Homo sapiens

Sequence of Receptor-type tyrosine-protein phosphatase C, CD45 (Homo sapiens) (P08575 whole entry, looked up): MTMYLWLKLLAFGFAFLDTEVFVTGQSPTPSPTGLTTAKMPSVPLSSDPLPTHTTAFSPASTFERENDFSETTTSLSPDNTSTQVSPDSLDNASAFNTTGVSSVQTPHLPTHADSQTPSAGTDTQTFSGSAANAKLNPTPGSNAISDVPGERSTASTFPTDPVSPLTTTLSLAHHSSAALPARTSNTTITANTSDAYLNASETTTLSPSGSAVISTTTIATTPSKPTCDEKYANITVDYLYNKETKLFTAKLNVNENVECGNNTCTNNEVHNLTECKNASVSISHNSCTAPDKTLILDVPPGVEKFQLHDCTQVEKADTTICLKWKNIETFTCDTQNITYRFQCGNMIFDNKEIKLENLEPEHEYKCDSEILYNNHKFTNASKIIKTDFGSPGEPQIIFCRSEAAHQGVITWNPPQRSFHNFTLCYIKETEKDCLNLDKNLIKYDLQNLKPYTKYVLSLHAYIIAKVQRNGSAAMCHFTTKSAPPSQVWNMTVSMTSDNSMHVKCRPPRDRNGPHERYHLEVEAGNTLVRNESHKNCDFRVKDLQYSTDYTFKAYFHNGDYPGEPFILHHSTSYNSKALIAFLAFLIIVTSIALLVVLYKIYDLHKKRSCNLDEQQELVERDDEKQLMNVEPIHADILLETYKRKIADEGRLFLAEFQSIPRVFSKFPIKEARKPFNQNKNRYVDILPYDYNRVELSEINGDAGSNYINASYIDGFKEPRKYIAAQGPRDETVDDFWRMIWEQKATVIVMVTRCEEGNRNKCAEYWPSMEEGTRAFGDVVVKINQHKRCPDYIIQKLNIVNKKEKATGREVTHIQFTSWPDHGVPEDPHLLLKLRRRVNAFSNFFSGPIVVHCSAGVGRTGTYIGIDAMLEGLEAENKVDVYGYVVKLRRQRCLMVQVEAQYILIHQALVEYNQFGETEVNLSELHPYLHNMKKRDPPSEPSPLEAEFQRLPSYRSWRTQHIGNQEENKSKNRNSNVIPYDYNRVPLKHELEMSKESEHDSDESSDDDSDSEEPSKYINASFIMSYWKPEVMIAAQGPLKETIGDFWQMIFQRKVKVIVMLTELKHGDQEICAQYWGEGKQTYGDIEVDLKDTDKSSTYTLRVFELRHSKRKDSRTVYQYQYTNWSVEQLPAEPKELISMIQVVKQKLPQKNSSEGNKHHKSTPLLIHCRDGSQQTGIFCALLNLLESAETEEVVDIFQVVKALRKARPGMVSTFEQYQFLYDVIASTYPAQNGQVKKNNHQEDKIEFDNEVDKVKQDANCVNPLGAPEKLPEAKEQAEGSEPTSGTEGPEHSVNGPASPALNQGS

Row | IC50 (MDA-MB-231 [3]) | IC50 (DU-145 [7]) | SMILES | inhibition at 1 µM (KG-1 [1]) | IC50 [2] | inhibition at 1 µM [4] | inhibition at 5 µM (KG-1 [5]) | Activity (KG-1 [8]) | Activity (KG-1 [9]) | inhibition at 1 µM (DU-145 [10]) | inhibition at 1 µM (MDA-MB-231 [11]) | inhibition at 0.5 µM [12] | IC50 (KG-1 [14]) | IC50 [17] | other results
1 | 24 µM | 15 µM | O=C1NC(=O)/C(=C/C=C/c2ccc(-c3ccc(O)c(C45CC6CC(CC(C6)C4)C5)c3)c(Cl)c2)S1 | 0% | 23 µM | 2% | 2% | 2% | 2% | 0% | 0% |  |  |  | Activity [6]: 69%
2 |  |  | CC(=O)NCCCOc1cc(/C=C/C(=O)O)ccc1-c1ccc(O)c(C23CC4CC(CC(C4)C2)C3)c1 |  |  |  |  |  |  |  |  |  |  |  | Activity [6]: 72%
3 |  |  | CC1(C)CCC(C)(C)c2cc(/C(=N\O)c3ccc4cc(C(=O)O)ccc4c3)ccc21 |  |  |  |  |  |  |  |  | 30% |  |  | 
4 |  |  | CC1(C)CCC(C)(C)c2cc(-c3ccc4cc(C(=O)O)ccc4c3)ccc21 |  |  |  |  |  |  |  |  |  |  |  | ID50 (Mus musculus): 2 nmol; EC50 (F9): 0.001 µM; IC50 (Trachea): 7 pM
5 | 71 µM | 52 µM | Oc1ccc(-c2ccc(-c3nnn[nH]3)cc2Cl)cc1C12CC3CC(CC(C3)C1)C2 | 13% | 14 µM | 3% | 21% | 2% | 2% | 0% | 0% |  | > 5 µM |  | IC50 [13]: 1.3 µM; inhibition [15]: 46%
6 | > 10 µM | > 10 µM | N#CC(C#N)=Cc1ccc(-c2ccc(O)c(C34CC5CC(CC(C5)C3)C4)c2)c(Cl)c1 | 0% | > 10 µM | 0% | 0% | 0% | 3% | 4% | 0% |  | > 5 µM |  | IC50 (KG-1 [16]): > 5 µM
7 | 21 µM | 14 µM | Oc1ccc(-c2ccc(/C=C/c3nnn[nH]3)cc2Cl)cc1C12CC3CC(CC(C3)C1)C2 | 0% | 16 µM | 3% | 31% | 10% | 12% | 0% | 0% |  | 13 µM |  | 
8 |  |  | CC1=C(/C=C/C(C)=C/C=C/C(C)=C/C(=O)O)C(C)(C)CCC1 [TRETINOIN] |  |  |  |  |  |  |  |  | 10% |  | > 0.5 µM | ID50 (Mus musculus): 0.19 nmol; IC50 (Trachea): 10 pM
9 | 19 µM | 7 µM | OB(O)/C=C/c1ccc(-c2ccc(O)c(C34CC5CC(CC(C5)C3)C4)c2)c(Cl)c1 | 0% | 7.2 µM | 0% | 0% | 4% | 4% | 2% | 3% |  | > 5 µM |  | Activity [6]: 0%; IC50 (KG-1 [16]): > 5 µM
10 |  |  | O=C(O)c1ccc2c(Cl)c(-c3ccc(O)c(C45CC6CC(CC(C6)C4)C5)c3)ccc2c1 |  |  |  |  |  |  |  |  | 45% |  | 0.5 µM | 
11 |  |  | Oc1ccc2cc(-c3ccc(O)c(C45CC6CC(CC(C6)C4)C5)c3)ccc2c1 |  |  |  |  |  |  |  |  | 15% |  | > 0.5 µM | 
12 |  |  | CC1(C)CCC(C)(C)c2cc(-c3ccc(/C=C/C(=O)O)cc3)ccc21 |  |  |  |  |  |  |  |  |  |  |  | ID50 (Mus musculus): 7.5 nmol; EC50 (F9): 0.0003 µM; IC50 (Trachea): 320 pM
13 | 6.3 µM | 3.5 µM | O=C(/C=C/c1ccc(-c2ccc(O)c(C34CC5CC(CC(C5)C3)C4)c2)c(Cl)c1)NO | 0% | 9 µM | 6% | 0% |  | 4% | 7% | 4% |  | > 5 µM |  | Activity [6]: 7%; IC50 (KG-1 [16]): > 5 µM
14 |  |  | O=C(O)c1ccc2cc(-c3ccc(O)c(C45CC6CC(CC(C6)C4)C5)c3)ccc2c1 [O-DEMETHYLATED ADAPALENE] |  |  |  |  |  |  |  |  |  |  | 0.3 µM | Activity [18]: 98%; Activity (MDA-MB-231 [19]): 46%; Activity [6]: 53%; ID50 (Mus musculus): 66 nmol
15 |  |  | O=C(O)/C=C/c1ccc(-c2ccc(O)c(C34CC5CC(CC(C5)C3)C4)c2)cc1 [ADAROTENE] |  |  |  |  |  |  |  |  | 90% |  | 0.1 µM | inhibition [15]: 84%
16 |  |  | Cc1c(-c2ccc3c(c2)C(C)(C)CCC3(C)C)ccc2cc(C(=O)O)ccc12 |  |  |  |  |  |  |  |  |  |  |  | ID50 (Mus musculus): 66 nmol; EC50 (F9): 0.003 µM; IC50 (Trachea): 80 pM
17 |  |  | Cc1c(-c2ccc(O)c(C34CC5CC(CC(C5)C3)C4)c2)ccc2cc(C(=O)O)ccc12 |  |  |  |  |  | 73% |  |  |  |  |  | Activity at 1 µM (KG-1 [8]; Homo sapiens, KG-1, 48 h): 51%
18 |  |  | O=C(O)c1ccc2ccc(-c3ccc(O)c(C45CC6CC(CC(C6)C4)C5)c3)cc2c1 |  |  |  |  |  |  |  |  | 15% |  | > 0.5 µM | Activity (HL60R): inactive
19 | 14 µM | 7.8 µM | O=CC(=O)/C=C/c1ccc(-c2ccc(O)c(C34CC5CC(CC(C5)C3)C4)c2)c(Cl)c1 | 11% | 7 µM | 7% | 38% | 5% | 6% | 0% | 0% |  | 10 µM |  | 
20 | > 5 µM | > 5 µM | CCOP(=O)(O)/C=C/c1ccc(-c2ccc(O)c(C34CC5CC(CC(C5)C3)C4)c2)c(Cl)c1 | 0% | > 5 µM | 2% | 0% | 0% | 0% | 3% | 3% |  | > 5 µM |  | 
